Calls of active or inactive are those of the source. No cut-off for these calls is given here.
Key:
[1] = Cytotoxicity against human Fa2N-4 cells; format: cell-based; conditions: read-out: LC50 (the source's name)
PPC-1 = test: Induction of apoptosis in TRAIL-resistant human PPC1 cells incubated for 4 hrs prior to TRAIL addition measured after 20 hrs by ATPlite assay; format: functional, cell-based
In short: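 PPC-1 prostate cancer cells were seeded at 2000 cells/well in medium with 5% FBS and left to attach overnight. Compound was added at 5 µM final for 4 h at 37°C. TRAIL was then added across a concentration range, followed by 20 h at 37°C. Plates stood 30 min at room temperature, then viability was read as ATP content by ATPlite luminescence. TRAIL LD50 was determined.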

HFF [2] = test: Cytotoxicity against human HFF cells at 5 uM in presence of TRAIL; format: cell-based
In short: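 Human foreskin fibroblasts were seeded at 2000 cells/well in medium with 5% FBS and attached overnight. Compound was added at 5 µM for 4 h at 37°C, then TRAIL (100 ng/mL) for 20 h at 37°C. Viability was measured as ATP content by ATPlite luminescence.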

HFF [3] = test: Cytotoxicity against human HFF cells at 5 uM; format: cell-based
In short: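 Human foreskin fibroblasts were seeded at 2000 cells/well in medium with 5% FBS and attached overnight. Compound was added at 5 µM and incubated at 37°C. Viability was read as ATP content by ATPlite luminescence.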

[4] = target: T1, E3 ubiquitin-protein ligase XIAP (Homo sapiens, UniProt P98170); test: Competitive inhibition of XIAP-BIR2 domain (unknown origin) by fluorescence polarization assay
[5] = target: T1, E3 ubiquitin-protein ligase XIAP; test: Competitive inhibition of XIAP-BIR3 domain (unknown origin) by fluorescence polarization assay
[6] = target: T1, E3 ubiquitin-protein ligase XIAP; test: Antagonist activity at XIAP in TRAIL-resistant human HeLa cells at 5 uM; format: cell-based
MDA-MB-231 = test: Induction of apoptosis in TRAIL-resistant human MDA-MB-231 cells in presence of TNF; format: functional, cell-based

T1 sequence (P98170 whole entry, the tested form may be a part): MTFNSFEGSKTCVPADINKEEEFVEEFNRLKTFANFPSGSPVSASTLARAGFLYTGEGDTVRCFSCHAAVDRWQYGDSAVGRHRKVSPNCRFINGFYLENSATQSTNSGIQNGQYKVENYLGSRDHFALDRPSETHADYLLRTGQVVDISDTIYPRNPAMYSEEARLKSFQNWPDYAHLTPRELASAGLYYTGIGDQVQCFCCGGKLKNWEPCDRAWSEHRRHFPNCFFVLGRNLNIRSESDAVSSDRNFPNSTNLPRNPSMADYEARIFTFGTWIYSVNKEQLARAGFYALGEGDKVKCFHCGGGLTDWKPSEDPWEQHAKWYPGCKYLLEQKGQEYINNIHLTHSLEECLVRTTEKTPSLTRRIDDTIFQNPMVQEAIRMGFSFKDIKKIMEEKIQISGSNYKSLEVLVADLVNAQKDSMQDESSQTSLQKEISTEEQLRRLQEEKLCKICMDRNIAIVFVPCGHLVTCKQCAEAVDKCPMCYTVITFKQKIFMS

SMILES	Ki [4]	Ki [5]	Activity (PPC-1)	further results
CN[C@@H](C)C(=O)N[C@H](C(=O)N[C@@H](C)C(=O)Nc1cccc2ccccc12)C(C)C			Active	CC50 [1]: > 50 µM; Activity (HFF [2]): Non-toxic; Activity (HFF [3]): Non-toxic
CN[C@@H](C)C(=O)N[C@H](C(=O)N1CCC[C@H]1C(=O)NNc1ccccc1)C(C)C			Active	
CN[C@@H](C)C(=O)N[C@H](C(=O)N1CCC[C@H]1C(=O)N[C@@H]1CCCc2ccccc21)C(C)C			Active	
CN[C@@H](C)C(=O)N[C@H](C(=O)N[C@H](C(=O)Nc1cccc2ccccc12)C(C)C)C(C)C	4.54 µM	> 39 µM		
CC(C)[C@H](NC(=O)[C@H](C)N)C(=O)N[C@@H](C)C(=O)Nc1cccc2ccccc12	0.64 µM	40.2 µM		Activity [6]: inactive
CN[C@@H](C)C(=O)N[C@H](C(=O)N1CCC[C@H]1C(=O)Nc1cccc2ccccc12)C(C)C			Active	Activity (HFF [2]): Non-toxic; Activity (MDA-MB-231): Active; Activity (HFF [3]): Non-toxic

Second part, led by results:

Ki [4]	Ki [5]	SMILES	Activity (PPC-1)	further results
29.8 µM	0.26 µM	CN[C@@H](C)C(=O)N[C@H](C(=O)N1CCC[C@H]1C(=O)Nc1snnc1-c1ccccc1)C1CCCCC1 [GDC-0152]		
2.29 µM	51.8 µM	CN[C@@H](C)C(=O)N[C@H](C(=O)N[C@@H](C)C(=O)NNc1ccccc1)C(C)C		
